From ChEMBL document CHEMBL1126834, “Chemistry, binding affinities, and behavioral properties of a new class of "antineophobic" mitochondrial DBI receptor complex (mDRC) ligands” (J Med Chem, 1993)
Values joined by “and” are separate entries in the source; they are usually repeats but may differ in a detail not shown here. Identical values can stand only once.

Columns and labels:
[1] = Inhibitory activity by measuring its ability to displace [3H]glycine from glycine receptor in rat brain; format: tissue-based
[2] = molecular target: Adrenergic receptor alpha; test: Inhibitory activity by measuring its ability to displace [3H]clonidine from alpha-adrenergic receptor in rat brain; format: tissue-based
[3] = molecular target: Adrenergic receptor alpha; test: Inhibitory activity by measuring its ability to displace [3H]WB-4101 from alpha-adrenergic receptor in rat brain; format: tissue-based
Translocator protein = Translocator protein (Rattus norvegicus, UniProt P16257); test: Binding affinity against mitochondrial DBI complex (peripheral benzodiazepine receptor) using primary cultures of glial cells
Translocator protein, sequence (P16257 whole entry, looked up): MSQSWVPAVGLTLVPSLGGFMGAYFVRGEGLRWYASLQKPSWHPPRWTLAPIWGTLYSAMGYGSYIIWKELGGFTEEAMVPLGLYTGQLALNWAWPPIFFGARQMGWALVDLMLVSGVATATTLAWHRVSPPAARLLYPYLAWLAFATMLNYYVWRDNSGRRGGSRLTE
Procedure, shortened: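 Glia from cerebella of 8-day-old Sprague–Dawley rat pups, trypsin-dissociated and grown 14 days (~95% astroglia). Cells lysed in 50 mM Hepes pH 7.4, 4 μg protein per tube. Incubated with [3H]4'-chlorodiazepam and competitor for 90 min at 4 °C, then filtered. Nonspecific binding defined with 10 μM 4'-chlorodiazepam. Triplicate competition curves; IC50 by nonlinear regression, converted to Ki (Bylund–Yamamura).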

Rattus norvegicus [4] = test: Tested for antineophobic activity administered at 225 umol/kg perorally in adrenalectomized/castrated rats; format: functional
Procedure, shortened: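 Rats of 175–200 g were adrenalectomized and castrated 3 days before the elevated plus maze. Drug was suspended in 1% DMSO/H2O and given by oral gavage 1 h before the test. […] was scored; n = 10 rats, mean ± SEM.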

[5] = molecular target: GABA-A receptor; anion channel; test: Inhibitory activity at GABA A receptor, measured by the ability to displace [3H]zolpidem from GABA A receptor in rat brain; format: tissue-based
[6] = Inhibitory activity by measuring its ability to displace [3H]spiperone from dopamine or serotonin 5-HT-1 receptors in rat brain; format: tissue-based
Cannabinoid receptor 1 = Cannabinoid receptor 1 (Rattus norvegicus, UniProt P20272); test: Inhibitory activity, measured by displacement [3H]CP-55940 from cannabinoid receptor (CB1) in rat brain; format: tissue-based
Cannabinoid receptor 1, sequence (P20272 whole entry): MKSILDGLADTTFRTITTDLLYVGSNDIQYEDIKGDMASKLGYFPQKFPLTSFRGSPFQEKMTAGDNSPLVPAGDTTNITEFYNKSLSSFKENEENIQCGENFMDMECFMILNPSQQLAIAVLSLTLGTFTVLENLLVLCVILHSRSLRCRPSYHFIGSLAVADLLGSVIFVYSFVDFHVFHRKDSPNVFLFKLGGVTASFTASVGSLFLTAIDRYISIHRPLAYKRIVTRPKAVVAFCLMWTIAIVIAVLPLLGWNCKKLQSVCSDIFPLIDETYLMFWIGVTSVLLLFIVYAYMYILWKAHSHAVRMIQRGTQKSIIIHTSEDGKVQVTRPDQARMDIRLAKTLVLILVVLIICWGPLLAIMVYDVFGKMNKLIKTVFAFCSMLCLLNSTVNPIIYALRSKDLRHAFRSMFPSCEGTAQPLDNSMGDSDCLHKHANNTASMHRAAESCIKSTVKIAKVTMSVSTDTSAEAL

[7] = molecular target: GABA-A receptor; anion channel; test: Inhibitory activity at GABA A receptor, measured by the ability to displace [3H]GABA from GABA A receptor in rat brain; format: tissue-based
Adrenergic receptor beta = Adrenergic receptor beta (Rattus norvegicus, UniProt P18090+P10608+P26255); test: Inhibitory activity by measuring its ability to displace [125I]pindolol from beta-adrenergic receptor in rat brain; format: tissue-based
Rattus norvegicus [8] = test: Tested for antineophobic activity using the elevated plus maze test administered at 57 umol/kg perorally in rats; format: functional
[9] = Tested for inhibitory activity by measuring its ability to displace [3H]AMPA from glutamate (non-NMDA) receptor in rat brain; format: tissue-based
[10] = Inhibitory activity at GABA B receptor, measured by the ability to displace [3H]baclofen from GABA B receptor in rat brain; format: tissue-based
Glutamate NMDA receptor = test: Inhibitory activity by measuring its ability to displace [3H]-MK-801 from glutamate(NMDA) receptor in rat brain; format: tissue-based
[11] = molecular target: GABA-A receptor; anion channel; test: Inhibitory activity at GABA A receptor, measured by the ability to displace [3H]flumazenil from GABA A receptor in rat brain; format: tissue-based
[12] = molecular target: GABA-A receptor; anion channel; test: Inhibitory activity at GABA A receptor, measured by the ability to displace [35S]TBPS from GABA A receptor in rat brain; format: tissue-based
[13] = molecular target: T1, Gastrin/cholecystokinin type B receptor (Rattus norvegicus, UniProt P30553); test: Inhibitory activity by measuring its ability to displace [3H]L-365260 from cholecystokinin receptor in rat brain; format: tissue-based
T1 sequence (P30553 whole entry): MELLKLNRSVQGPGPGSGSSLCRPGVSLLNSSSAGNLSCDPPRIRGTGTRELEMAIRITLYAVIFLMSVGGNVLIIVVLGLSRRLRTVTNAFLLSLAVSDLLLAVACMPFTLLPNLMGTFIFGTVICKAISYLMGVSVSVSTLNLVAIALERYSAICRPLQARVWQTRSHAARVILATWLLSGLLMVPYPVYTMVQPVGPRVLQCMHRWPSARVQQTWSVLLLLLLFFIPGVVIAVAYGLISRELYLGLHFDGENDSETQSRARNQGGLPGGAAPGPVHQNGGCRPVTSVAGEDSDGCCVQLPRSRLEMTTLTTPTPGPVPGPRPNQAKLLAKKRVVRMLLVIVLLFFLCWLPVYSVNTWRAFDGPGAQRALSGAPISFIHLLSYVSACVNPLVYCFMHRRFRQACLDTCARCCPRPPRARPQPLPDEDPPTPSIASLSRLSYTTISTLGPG

[14] = molecular target: Serotonin 2 (5-HT2) receptor (Rattus norvegicus); test: Inhibitory activity by measuring its ability to displace [3H]ketanserin from serotonin receptor in rat brain
[15] = molecular target: Sigma receptor (Rattus norvegicus); test: Tested for inhibitory activity by measuring its ability to displace [3H]3-PPP from sigma receptor in rat brain
Opioid receptor [16] = molecular target: T2, Opioid receptor (Rattus norvegicus, UniProt P33533+P34975+P33535); test: Inhibition of [3H]naxolone binding to opiate receptors in rat brain; format: tissue-based
Rattus norvegicus [17] = test: Tested for antineophobic activity using the elevated plus maze test administered at 71 umol/kg perorally in rats; format: functional
Rattus norvegicus [18] = test: Tested for antineophobic activity using the elevated plus maze test administered at 78 umol/kg perorally in rats; format: functional
Rattus norvegicus [19] = test: Tested for antineophobic activity using the elevated plus maze test administered at 53 umol/kg perorally in rats; format: functional
[20] = molecular target: Adrenergic receptor alpha; test: Displacement of [3H]clonidine from alpha-adrenergic receptor in rat brain; format: tissue-based
Rattus norvegicus [21] = test: Tested for antineophobic activity using the elevated plus maze test administered at 55 umol/kg perorally in rats; format: functional
Rattus norvegicus [22] = test: Tested for antineophobic activity using the elevated plus maze test administered at 51 umol/kg perorally in rats; format: functional
Opioid receptor [23] = molecular target: T2, Opioid receptor; test: Displacement of [3H]naxolone from opiate receptor of rat brain

Structure (SMILES) | IC50 [1] | IC50 [2] | IC50 [3] | Ki (Translocator protein) | IC50 [5] | IC50 [6] | IC50 (Cannabinoid receptor 1) | IC50 [7] | IC50 (Adrenergic receptor beta) | IC50 [9] | IC50 [10] | IC50 (Glutamate NMDA receptor) | IC50 [11] | IC50 [12] | IC50 [13] | IC50 [14] | IC50 [15] | IC50 (Opioid receptor [16]) | also measured
CCCCCCNC(=O)Cc1c(-c2ccc(F)cc2)[nH]c2ccccc12 | > 1 µM | > 1 µM | > 1 µM | 0.323 µM | > 1 µM | > 1 µM | > 1 µM | > 1 µM | > 1 µM | > 1 µM | > 1 µM | > 1 µM | > 1 µM | > 1 µM | > 1 µM | > 1 µM | > 1 µM | > 1 µM | No. of entries (Rattus norvegicus [17]): 0.6; Time (Rattus norvegicus [17]): 1.6%
O=C(Cc1c(-c2ccccc2)[nH]c2ccccc12)N1CCCCC1 | > 1 µM | > 1 µM | > 1 µM | 0.35 µM | > 1 µM | > 1 µM | > 1 µM | > 1 µM | > 1 µM | > 1 µM | > 1 µM | > 1 µM | > 1 µM | > 1 µM | > 1 µM | – | – | – | No. of entries (Rattus norvegicus [18]): 2.3; Time (Rattus norvegicus [18]): 5.7%
CCCCCCN(CCCCCC)C(=O)Cc1c(-c2ccccc2)[nH]c2ccc(Cl)cc12 | > 1 µM | > 1 µM | > 1 µM | 0.0041 µM | > 1 µM | > 1 µM | > 1 µM | > 1 µM | > 1 µM | > 1 µM | > 1 µM | > 1 µM | > 1 µM | > 1 µM | > 1 µM | – | – | – | No. of entries (Rattus norvegicus [21]): 2.3; Time (Rattus norvegicus [21]): 4.3%
CCCCCCN(CCCCCC)C(=O)Cc1c(-c2ccc(Cl)cc2)[nH]c2ccc(Cl)cc12 | > 1 µM | > 1 µM | > 1 µM | 0.0036 µM | > 1 µM | > 1 µM | > 1 µM | > 1 µM | > 1 µM | > 1 µM | > 1 µM | > 1 µM | > 1 µM | > 1 µM | > 1 µM | > 1 µM | > 1 µM | > 1 µM | No. of entries (Rattus norvegicus [22]): 2.3; Time (Rattus norvegicus [22]): 5.3%
CCCN(CCC)C(=O)Cc1c(-c2ccc(F)cc2)[nH]c2ccccc12 | > 1 µM | > 1 µM | > 1 µM | 0.1 µM | > 1 µM | > 1 µM | > 1 µM | > 1 µM | > 1 µM | > 1 µM | > 1 µM | > 1 µM | > 1 µM | > 1 µM | > 1 µM | > 1 µM | > 1 µM | – | IC50 (Opioid receptor [23]): > 1 µM

Continued, in another order:

IC50 [1] | IC50 [2] | IC50 [3] | Ki (Translocator protein) | IC50 [5] | IC50 [6] | IC50 (Cannabinoid receptor 1) | IC50 [7] | IC50 (Adrenergic receptor beta) | IC50 [9] | IC50 [10] | IC50 (Glutamate NMDA receptor) | IC50 [11] | IC50 [12] | IC50 [13] | IC50 [14] | IC50 [15] | IC50 (Opioid receptor [16]) | Structure (SMILES) | also measured
> 1 µM | > 1 µM | > 1 µM | 0.0044 µM | > 1 µM | > 1 µM | > 1 µM | > 1 µM | > 1 µM | > 1 µM | > 1 µM | > 1 µM | > 1 µM | > 1 µM | > 1 µM | – | – | – | CCCCCCN(CCCCCC)C(=O)Cc1c(-c2ccc(F)cc2)[nH]c2ccccc12 | No. of entries (Rattus norvegicus [4]): 4.9 and 5.5; Time spent (Rattus norvegicus [4]): 22 s and 25 s; No. of entries (Rattus norvegicus [8]): 2.1; Time (Rattus norvegicus [8]): 4.5%
> 1 µM | – | > 1 µM | 0.0023 µM | > 1 µM | > 1 µM | > 1 µM | > 1 µM | > 1 µM | > 1 µM | > 1 µM | > 1 µM | > 1 µM | > 1 µM | > 1 µM | > 1 µM | > 1 µM | > 1 µM | CCCCCCN(CCCCCC)C(=O)Cc1c(-c2ccc(F)cc2)[nH]c2ccc(Cl)cc12 | No. of entries (Rattus norvegicus [19]): 0.4; Time (Rattus norvegicus [19]): 0.4%; IC50 [20]: > 1 µM
